One data set has as its system RAW264.7. Kind of data set: Antiinflammatory activity in mouse RAW264.7 cells assessed as inhibition of NO production after 24 hrs by Griess assay. The conditions noted are these: RAW264.7, 24 h. In kind it is functional, cell-based. In short, it runs like this: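 RAW 264.7 mouse macrophages were kept in RPMI 1640 with 10% heat-inactivated FBS, penicillin and streptomycin at 37 °C and 5% CO2. They were seeded at 5 × 10^5 cells/mL. After 1 h, LPS (1 mg/mL as printed) and graded compound concentrations (DMSO solvent) were added for 24 h. Supernatant NO was measured by Griess reaction.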
On the technique in general: The Griess reaction detects nitrite, a stable product of nitric oxide.
With `C[C@]12CCC(=O)C=C1CC[C@@H]1[C@@H]2[C@@H](O)C[C@@]2(C)[C@H]1CC[C@]2(O)C(=O)CO` [HYDROCORTISONE], the IC50 was 53.7 µM.

Take `C=C(C)[C@@H]1C[C@H](OC(C)=O)C2=C(C(=O)C[C@]34CO[C@@]5(CC)CC[C@](C)(O5)[C@H]3CC[C@@]24C)[C@@]1(C)CCC(=O)OC`: the IC50 stood at 98.3 µM.

Regarding `C=C(C)[C@@H]1C[C@H](OC(C)=O)[C@]23OC[C@]4(CC(=O)[C@@H]2[C@@]1(C)CCC(=O)OC)[C@@]3(C)CC[C@@]41O[C@@]2(CC)CC[C@]1(C)O2`, the IC50 is 60.9 µM.

Take `C=C(C)[C@@H]1CC(=O)C2=C(C(=O)C[C@]34CO[C@@]5(CC)CC[C@](C)(O5)[C@H]3CC[C@@]24C)[C@@]1(C)CCC(=O)OC`: the IC50 was found to be 24.3 µM.

The test system of a further data set is RAW264.7. Briefly: Cytotoxicity against mouse RAW264.7 cells assessed as reduction in cell viability at 200 uM. In kind it is cell-based. The conditions noted are these: raw264.7, 200 µM.
Turning to `C=C(C)[C@@H]1C[C@H](OC(C)=O)C2=C(C(=O)C[C@]34CO[C@@]5(CC)CC[C@](C)(O5)[C@H]3CC[C@@]24C)[C@@]1(C)CCC(=O)OC`, the Activity entry is “Non-toxic”.

In the case of `C=C(C)[C@@H]1C[C@H](OC(C)=O)[C@]23OC[C@]4(CC(=O)[C@@H]2[C@@]1(C)CCC(=O)OC)[C@@]3(C)CC[C@@]41O[C@@]2(CC)CC[C@]1(C)O2`, the Activity entry is reported as “Non-toxic”.

With `C=C(C)[C@@H]1CC(=O)C2=C(C(=O)C[C@]34CO[C@@]5(CC)CC[C@](C)(O5)[C@H]3CC[C@@]24C)[C@@]1(C)CCC(=O)OC`, the Activity result is given as “Non-toxic”.

In another data set the test system is Plasmodium falciparum. Briefly: Antiplasmodial activity against Plasmodium falciparum 3D7 infected in human RBC assessed as reduction in parasitemia after 48 hrs by fluorescence assay. It counts as functional, organism-based. To be noted: 3D7, 48 h. Put shortly:
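P. falciparum 3D7 was grown in human RBCs in Albumax II-supplemented RPMI 1640. Assay cultures at 2% hematocrit and 1% parasitemia were exposed to compounds (DMSO solvent) for about 48 h at 37 °C. Parasite DNA was labelled with PicoGreen in TE buffer pH 7.5 with 2% Triton X-100 for 30 min in the dark and read at ex 485 / em 538 nm. IC50 came from linear interpolation; three independent experiments, each in triplicate.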
Turning to `C=C(C)[C@@H]1C[C@H](OC(C)=O)C2=C(C(=O)C[C@]34CO[C@@]5(CC)CC[C@](C)(O5)[C@H]3CC[C@@]24C)[C@@]1(C)CCC(=O)OC`, the IC50 is 4 µM.

In the case of `C=C(C)[C@@H]1C[C@H](OC(C)=O)[C@]23OC[C@]4(CC(=O)[C@@H]2[C@@]1(C)CCC(=O)OC)[C@@]3(C)CC[C@@]41O[C@@]2(CC)CC[C@]1(C)O2`, the concentration for half-maximal inhibition (IC50) came to 1.7 µM.

For the compound `C=C(C)[C@@H]1CC(=O)C2=C(C(=O)C[C@]34CO[C@@]5(CC)CC[C@](C)(O5)[C@H]3CC[C@@]24C)[C@@]1(C)CCC(=O)OC`, the IC50 is 7.9 µM.

Regarding `C[C@@H]1CC[C@H]2[C@@H](C)C(=O)O[C@@H]3O[C@@]4(C)CC[C@@H]1[C@]32OO4` [ARTEMISININ], the IC50 was determined as 0.0304 µM.

Another data set deals with A549. Briefly: Cytotoxicity against human A549 cells assessed as reduction in cell viability after 72 hrs by MTT assay. In kind it is functional, cell-based. The conditions noted are these: A549, 72 h. In short, it runs like this:
(§1)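 Cells were exposed to compounds (DMSO solvent) for 72 h at 37 °C in 5% CO2. MTT (0.5 mg/mL in medium) was added for 4 h, and formazan was dissolved in DMSO and read at 540 nm. Inhibition rates were plotted against concentration to give IC50 (±SD); three independent experiments, each in triplicate.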
In general terms: Formazan colour is commonly taken as a measure of viable cells.
On to `C=C(C)[C@@H]1C[C@H](OC(C)=O)C2=C(C(=O)C[C@]34CO[C@@]5(CC)CC[C@](C)(O5)[C@H]3CC[C@@]24C)[C@@]1(C)CCC(=O)OC`, for which the 50% inhibitory concentration (IC50) came out at 47.6 µM.

As to `C=C(C)[C@@H]1C[C@H](OC(C)=O)[C@]23OC[C@]4(CC(=O)[C@@H]2[C@@]1(C)CCC(=O)OC)[C@@]3(C)CC[C@@]41O[C@@]2(CC)CC[C@]1(C)O2`, the IC50 amounted to 35.8 µM.

`C=C(C)[C@@H]1CC(=O)C2=C(C(=O)C[C@]34CO[C@@]5(CC)CC[C@](C)(O5)[C@H]3CC[C@@]24C)[C@@]1(C)CCC(=O)OC`: the IC50 is greater than 100 µM.

In the next data set the test system is HeLa. Briefly: Cytotoxicity against human HeLa cells assessed as reduction in cell viability after 72 hrs by MTT assay. In kind it is functional, cell-based.
Settings: not given
In short, it runs like this: as §1
For the compound `C=C(C)[C@@H]1C[C@H](OC(C)=O)C2=C(C(=O)C[C@]34CO[C@@]5(CC)CC[C@](C)(O5)[C@H]3CC[C@@]24C)[C@@]1(C)CCC(=O)OC`, the IC50 was greater than 100 µM.

As for `C=C(C)[C@@H]1C[C@H](OC(C)=O)[C@]23OC[C@]4(CC(=O)[C@@H]2[C@@]1(C)CCC(=O)OC)[C@@]3(C)CC[C@@]41O[C@@]2(CC)CC[C@]1(C)O2`, the IC50 was greater than 100 µM.

Regarding `C=C(C)[C@@H]1CC(=O)C2=C(C(=O)C[C@]34CO[C@@]5(CC)CC[C@](C)(O5)[C@H]3CC[C@@]24C)[C@@]1(C)CCC(=O)OC`, the IC50 was found to be 65.5 µM.

By IC50 is commonly meant the concentration needed to halve the response being measured.

Source of the values: ChEMBL document CHEMBL3352211, “Ganoboninketals A-C, Antiplasmodial 3,4-seco-27-Norlanostane Triterpenes from Ganoderma boninense Pat” (J Nat Prod, 2014).
